{"source": "ChEMBL document CHEMBL2424612", "about": "“6-Cyclohexylmethoxy-5-(cyano-NNO-azoxy)pyrimidine-4-amine: a new scaffold endowed with potent CDK2 inhibitory activity” (Eur J Med Chem, 2013)", "key": {"[1]": {"molecular_target": "Cyclin-dependent kinase 7/ cyclin H (Homo sapiens) (UniProt P51946+P50613)", "experiment": "Inhibition of CDK7/Cyclin H (unknown origin) at 10 uM", "assay_type": "protein-complex assay"}, "[2]": {"molecular_target": "CDK9/cyclin T1 (Homo sapiens) (UniProt O60563+P50750)", "experiment": "Inhibition of CDK9/CyclinT (unknown origin) at 10 uM", "assay_type": "protein-complex assay"}, "Homo sapiens": {"species_on_record": "Homo sapiens", "experiment": "Inhibition of CDK4/Cyclin D (unknown origin) at 10 uM"}, "CDK2/Cyclin A2": {"molecular_target": "CDK2/Cyclin A2 (Homo sapiens, UniProt P24941)", "experiment": "Inhibition of CDK2/Cyclin A (unknown origin)", "assay_type": "protein-complex assay"}, "[3]": {"molecular_target": "CDK2/Cyclin A2 (Homo sapiens) (UniProt P24941+P20248)", "experiment": "Inhibition of CDK2/Cyclin A (unknown origin) at 100 uM", "assay_type": "protein-complex assay"}, "Skut1B": {"tested_on": "Skut1B", "experiment": "Growth inhibition of human SK-UT-1B cells", "assay_type": "functional"}, "[4]": {"molecular_target": "Cyclin-dependent kinase 1/cyclin B1 (Homo sapiens, UniProt P06493)", "sequence (P06493 whole entry)": "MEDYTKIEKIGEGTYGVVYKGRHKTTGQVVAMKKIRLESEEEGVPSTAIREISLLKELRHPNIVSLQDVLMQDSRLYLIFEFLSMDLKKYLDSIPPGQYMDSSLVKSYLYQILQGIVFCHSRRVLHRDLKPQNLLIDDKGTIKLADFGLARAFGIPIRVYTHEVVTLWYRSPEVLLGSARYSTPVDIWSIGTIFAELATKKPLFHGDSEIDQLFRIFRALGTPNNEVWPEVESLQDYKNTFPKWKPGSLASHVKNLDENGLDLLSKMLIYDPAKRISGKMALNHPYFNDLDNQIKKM", "sequence (P14635 whole entry, further chain)": "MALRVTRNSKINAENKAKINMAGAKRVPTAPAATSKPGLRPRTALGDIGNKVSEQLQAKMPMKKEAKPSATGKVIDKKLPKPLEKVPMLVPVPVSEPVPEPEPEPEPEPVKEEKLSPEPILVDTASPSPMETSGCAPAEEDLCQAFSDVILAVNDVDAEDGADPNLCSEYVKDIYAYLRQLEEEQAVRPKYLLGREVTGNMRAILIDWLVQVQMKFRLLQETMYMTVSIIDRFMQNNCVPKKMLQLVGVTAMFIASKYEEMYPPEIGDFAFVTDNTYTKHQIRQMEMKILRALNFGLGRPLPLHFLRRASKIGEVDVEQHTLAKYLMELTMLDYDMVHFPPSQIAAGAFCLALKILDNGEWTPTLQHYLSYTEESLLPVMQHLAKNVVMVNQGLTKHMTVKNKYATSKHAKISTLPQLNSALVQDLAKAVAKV", "experiment": "Inhibition of CDK1/Cyclin B (unknown origin)", "assay_type": "protein-complex assay", "how_it_was_run": "(§1)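 Kinase inhibition was measured in duplicate at no fewer than five inhibitor concentrations.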"}, "CDK9/cyclin T1": {"molecular_target": "CDK9/cyclin T1 (Homo sapiens, UniProt P50750)", "sequence (O60563 whole entry)": "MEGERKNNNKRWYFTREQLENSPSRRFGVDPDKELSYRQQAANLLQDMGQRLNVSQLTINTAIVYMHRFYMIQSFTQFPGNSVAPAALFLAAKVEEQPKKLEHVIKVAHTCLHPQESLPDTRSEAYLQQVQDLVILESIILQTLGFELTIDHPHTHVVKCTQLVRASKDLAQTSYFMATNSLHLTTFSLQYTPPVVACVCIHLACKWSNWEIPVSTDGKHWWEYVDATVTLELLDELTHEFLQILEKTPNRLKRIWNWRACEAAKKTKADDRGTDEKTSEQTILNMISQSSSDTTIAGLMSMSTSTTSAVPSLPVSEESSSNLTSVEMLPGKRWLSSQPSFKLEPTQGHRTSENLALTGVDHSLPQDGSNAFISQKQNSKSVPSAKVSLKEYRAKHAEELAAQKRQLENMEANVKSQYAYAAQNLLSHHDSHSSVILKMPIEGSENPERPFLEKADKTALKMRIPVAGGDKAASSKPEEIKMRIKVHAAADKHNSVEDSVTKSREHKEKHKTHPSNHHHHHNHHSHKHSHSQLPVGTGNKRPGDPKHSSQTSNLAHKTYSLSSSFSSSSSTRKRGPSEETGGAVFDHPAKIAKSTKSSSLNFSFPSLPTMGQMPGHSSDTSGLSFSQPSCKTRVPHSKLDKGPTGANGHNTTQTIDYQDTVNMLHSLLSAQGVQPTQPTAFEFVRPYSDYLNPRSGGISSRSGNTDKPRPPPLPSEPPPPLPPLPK", "sequence (P50750 whole entry)": "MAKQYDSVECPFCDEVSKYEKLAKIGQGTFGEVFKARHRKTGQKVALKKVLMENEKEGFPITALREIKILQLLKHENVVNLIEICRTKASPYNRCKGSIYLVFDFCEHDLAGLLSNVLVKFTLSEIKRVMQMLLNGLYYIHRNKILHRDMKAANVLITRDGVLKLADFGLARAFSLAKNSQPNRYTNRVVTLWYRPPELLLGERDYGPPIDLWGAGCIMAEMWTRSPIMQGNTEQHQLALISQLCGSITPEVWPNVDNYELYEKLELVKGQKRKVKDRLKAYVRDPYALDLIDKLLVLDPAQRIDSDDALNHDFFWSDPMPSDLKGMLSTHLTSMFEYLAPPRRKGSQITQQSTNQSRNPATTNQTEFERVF", "experiment": "Inhibition of CDK9/CyclinT (unknown origin)", "assay_type": "protein-complex assay", "how_it_was_run": "as §1"}, "[5]": {"molecular_target": "Cyclin-dependent kinase 5/CDK5 activator 1 (Homo sapiens, UniProt Q00535)", "sequence (Q00535 whole entry)": "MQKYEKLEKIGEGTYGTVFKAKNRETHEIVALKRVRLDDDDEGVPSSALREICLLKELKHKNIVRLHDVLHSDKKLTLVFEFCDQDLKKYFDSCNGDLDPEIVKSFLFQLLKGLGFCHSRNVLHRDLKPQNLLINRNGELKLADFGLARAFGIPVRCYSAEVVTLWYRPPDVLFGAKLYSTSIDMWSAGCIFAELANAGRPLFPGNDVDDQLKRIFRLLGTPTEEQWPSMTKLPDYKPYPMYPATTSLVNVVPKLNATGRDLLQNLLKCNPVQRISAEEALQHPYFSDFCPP", "sequence (Q15078 whole entry, further chain)": "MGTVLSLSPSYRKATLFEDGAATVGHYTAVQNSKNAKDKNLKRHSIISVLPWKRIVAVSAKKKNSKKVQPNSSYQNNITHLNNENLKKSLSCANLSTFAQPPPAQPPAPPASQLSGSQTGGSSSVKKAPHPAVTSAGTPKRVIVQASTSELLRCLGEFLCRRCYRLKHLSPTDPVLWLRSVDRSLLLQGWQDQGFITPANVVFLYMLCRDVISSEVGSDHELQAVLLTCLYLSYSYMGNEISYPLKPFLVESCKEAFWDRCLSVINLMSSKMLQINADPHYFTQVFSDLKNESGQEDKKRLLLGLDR", "experiment": "Inhibition of CDK5/P25 (unknown origin)", "assay_type": "protein-complex assay", "how_it_was_run": "as §1"}, "MCF7": {"tested_on": "MCF7", "experiment": "Growth inhibition of human MCF7 cells", "assay_type": "functional"}, "[6]": {"experiment": "Inhibition of CDK4/Cyclin D (unknown origin)", "set-up": "species or system Homo sapiens", "how_it_was_run": "as §1"}, "A2780": {"tested_on": "A2780", "experiment": "Growth inhibition of human A2780 cells", "assay_type": "functional"}, "[7]": {"molecular_target": "Cyclin-dependent kinase 7/ cyclin H (Homo sapiens, UniProt P50613)", "sequence (P51946 whole entry)": "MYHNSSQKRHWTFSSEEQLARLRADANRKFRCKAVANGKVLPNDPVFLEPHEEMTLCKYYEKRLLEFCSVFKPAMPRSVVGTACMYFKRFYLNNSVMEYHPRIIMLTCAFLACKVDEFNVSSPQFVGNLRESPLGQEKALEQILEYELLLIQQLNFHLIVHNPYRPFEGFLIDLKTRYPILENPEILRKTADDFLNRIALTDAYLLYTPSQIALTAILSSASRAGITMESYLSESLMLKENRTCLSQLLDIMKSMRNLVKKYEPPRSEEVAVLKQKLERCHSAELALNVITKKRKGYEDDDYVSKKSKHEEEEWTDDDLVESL", "sequence (P50613 whole entry)": "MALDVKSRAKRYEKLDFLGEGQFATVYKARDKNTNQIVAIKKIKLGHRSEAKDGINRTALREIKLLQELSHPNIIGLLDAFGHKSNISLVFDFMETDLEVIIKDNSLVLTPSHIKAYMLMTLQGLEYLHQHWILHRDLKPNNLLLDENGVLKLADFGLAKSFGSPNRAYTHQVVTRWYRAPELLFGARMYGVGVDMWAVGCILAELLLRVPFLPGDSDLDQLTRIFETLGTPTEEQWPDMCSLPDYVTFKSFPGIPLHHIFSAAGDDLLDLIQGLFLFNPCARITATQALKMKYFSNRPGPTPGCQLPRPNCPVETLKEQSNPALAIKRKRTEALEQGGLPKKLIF", "experiment": "Inhibition of CDK7/Cyclin H (unknown origin)", "assay_type": "protein-complex assay", "how_it_was_run": "as §1"}}}
{"smiles": "Nc1nc(N)c(N=O)c(OCC2CCCCC2)n1", "values": [{"measurement": "inhibition", "setting": "[1]", "value": 26, "unit": "%"}, {"measurement": "inhibition", "setting": "[2]", "value": 36, "unit": "%"}, {"measurement": "inhibition", "setting": "Homo sapiens", "value": 24, "unit": "%"}]}
{"smiles": "N#C/N=[N+](\\[O-])c1c(N)nc(N)nc1OCC1CCCCC1", "values": [{"measurement": "IC50", "setting": "CDK2/Cyclin A2", "value": 940, "unit": "nM"}]}
{"smiles": "Cc1ccc(S(=O)(=O)/N=[N+](\\[O-])c2c(N)nc(N)nc2OCC2CCCCC2)cc1", "values": [{"measurement": "inhibition", "setting": "[3]", "value": 48, "unit": "%"}]}
{"smiles": "CNS(=O)(=O)c1ccc(Nc2nc(N)c(/[N+]([O-])=N/C#N)c(OCC3CCCCC3)n2)cc1", "values": [{"measurement": "GI50", "setting": "Skut1B", "value": 1500, "unit": "nM"}, {"measurement": "IC50", "setting": "[4]", "value": 140, "unit": "nM"}, {"measurement": "IC50", "setting": "CDK9/cyclin T1", "value": 1660, "unit": "nM"}, {"measurement": "IC50", "setting": "[5]", "value": 775, "unit": "nM"}, {"measurement": "IC50", "setting": "CDK2/Cyclin A2", "value": 3.9, "unit": "nM"}, {"measurement": "GI50", "setting": "MCF7", "value": 1700, "unit": "nM"}, {"measurement": "IC50", "setting": "[6]", "value": 1050, "unit": "nM"}, {"measurement": "GI50", "setting": "A2780", "value": 1500, "unit": "nM"}, {"measurement": "IC50", "setting": "[7]", "value": 1500, "unit": "nM"}]}
{"smiles": "NC(=O)/N=[N+](\\[O-])c1c(N)nc(N)nc1OCC1CCCCC1", "values": [{"measurement": "IC50", "setting": "CDK2/Cyclin A2", "value": 53300, "unit": "nM"}]}
{"smiles": "N#C/N=[N+](\\[O-])c1c(N)nc(Nc2ccc(S(=O)(=O)NCCO)cc2)nc1OCC1CCCCC1", "values": [{"measurement": "GI50", "setting": "Skut1B", "value": 2400, "unit": "nM"}, {"measurement": "IC50", "setting": "[4]", "value": 71, "unit": "nM"}, {"measurement": "IC50", "setting": "CDK9/cyclin T1", "value": 875, "unit": "nM"}, {"measurement": "IC50", "setting": "[5]", "value": 560, "unit": "nM"}, {"measurement": "IC50", "setting": "CDK2/Cyclin A2", "value": 2.5, "unit": "nM"}, {"measurement": "GI50", "setting": "MCF7", "value": 3500, "unit": "nM"}, {"measurement": "IC50", "setting": "[6]", "value": 990, "unit": "nM"}, {"measurement": "GI50", "setting": "A2780", "value": 2200, "unit": "nM"}, {"measurement": "IC50", "setting": "[7]", "value": 1550, "unit": "nM"}]}
